Measurements taken from PMC12444810 (Chemmedchem, 2025).
Non-standard residues stand in square brackets, D forms with d. Residues, ends and D or L forms follow the SMILES beside them. *: point of attachment. Phe(4-F) = N[C@@H](Cc1ccc(F)cc1)C(=O)O; Cbz = O=C(OCc1ccccc1)*

Experiments:
Vero/SLAM cells = assay: CCK-8 cytotoxicity assay; format: cell-based; conditions: CCK-8 assay, 100 µM, 24 h; result in words
[1] = PAMPA passive membrane permeability; format: in vitro ADME; conditions: for passive membrane permeability, in words: 10 µM, 13 h incubation, triplicate
MeV‐F [2] = conditions: cited from earlier work; for IC50: reported value
[3] = test system: fusion protein of canine distemper virus; conditions: cited from earlier work
[4] = test system: EGFP‐recombinant MeV (MeV‐EGFP); assay: Viral entry inhibition assay; format: cell-based, measles virus; conditions: ratio of IC50 values in the viral entry inhibition assay
Procedure, shortened: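 Vero/hSLAM cells were infected with EGFP‑recombinant MeV in the presence of test compound for 1 h. Virus medium was removed and cells were kept 48 h in medium containing 100 µM of the parent fusion‑inhibitor peptide. Fluorescent infected cells were counted to give IC50, in triplicate. The ratio is taken against the parent peptide's IC50, measured under the same conditions.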

MeV‐F [5] = target: T1, MeV‐F (Measles virus, UniProt Q786F3); assay: Cell-to-cell fusion assay; format: cell-based; conditions: 0.5 µM peptide, triplicate (Figure S2)
T1 sequence (Q786F3 113-550 limits assumed): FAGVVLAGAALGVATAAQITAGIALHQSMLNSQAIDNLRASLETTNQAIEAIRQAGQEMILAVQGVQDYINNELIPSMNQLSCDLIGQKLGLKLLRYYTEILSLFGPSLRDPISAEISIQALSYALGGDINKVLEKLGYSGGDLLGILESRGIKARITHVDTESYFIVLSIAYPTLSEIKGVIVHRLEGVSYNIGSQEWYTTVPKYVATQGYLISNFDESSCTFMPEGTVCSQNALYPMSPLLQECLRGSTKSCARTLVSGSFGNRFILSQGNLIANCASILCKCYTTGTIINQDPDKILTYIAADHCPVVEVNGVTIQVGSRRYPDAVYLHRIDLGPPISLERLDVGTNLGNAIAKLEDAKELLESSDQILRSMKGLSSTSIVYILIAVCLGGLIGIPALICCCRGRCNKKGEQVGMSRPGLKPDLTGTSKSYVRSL
T1 sequence (Q786F3 24-112 limits assumed): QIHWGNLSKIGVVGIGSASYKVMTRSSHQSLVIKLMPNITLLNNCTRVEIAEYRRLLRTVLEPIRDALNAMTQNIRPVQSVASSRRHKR
Procedure, shortened: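 Vero cells stably expressing human SLAM were transfected with plasmids encoding MeV‑F, MeV‑H and EGFP, then incubated with test compound for 24 h. Syncytium formation was judged by EGFP fluorescence imaging. Controls were cells without peptide and cells transfected with EGFP plasmid alone. Run in triplicate.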

| Compound | cytotoxicity to Vero/SLAM cells (Vero/SLAM cells) | passive membrane permeability, in words [1] | IC50 (MeV‐F [2]) | inhibition of canine distemper virus fusion protein [3] | enhancement in inhibitory activity compared to FIP [4] | inhibition of syncytia formation, comparison of the two compounds (MeV‐F [5]) | Papp at 13 h, 10 µM [1] | inhibitory activity compared to the original FIP (MeV‐F [2]; authors' previous study) |
| --- | --- | --- | --- | --- | --- | --- | --- | --- |
| O=C(O)CNC(=O)[C@H](Cc1ccccc1)NC(=O)[C@@H](Cc1ccccc1)NC(=O)OCc1ccccc1 [FIP] (Cbz-[dF]-Phe-Gly-OH) | did not exhibit cytotoxicity | negligible level of permeability | 1300 nM | does not inhibit |  |  |  |  |
| NC(=O)CNC(=O)[C@H](Cc1ccc(F)cc1)NC(=O)[C@@H](Cc1ccccc1)NC(=O)OCc1ccccc1 [FIP‐F2pF‐NH2] (Cbz-[dF]-[Phe(4-F)]-Gly-NH2) | did not exhibit cytotoxicity |  |  |  | 23 fold | stronger inhibitor than FIP‐ZoF‐NH2 | 1.4 ± 0.1 ×10⁻⁶ cm/s |  |
| N=C(N)NCCC[C@@H](NC(=O)[C@H](Cc1ccccc1)NC(=O)[C@@H](Cc1ccccc1)NC(=O)OCc1ccccc1)C(N)=O [FIP‐G3r‐NH2] (Cbz-[dF]-Phe-[dR]-NH2) | did not exhibit cytotoxicity | did not passively permeate the lipid membrane | 210 nM |  |  |  |  |  |
| NC(=O)CNC(=O)[C@H](Cc1ccccc1)NC(=O)[C@@H](Cc1ccccc1)NC(=O)OCc1ccccc1 [FIP‐NH2] (Cbz-[dF]-Phe-Gly-NH2) |  |  |  |  |  |  | 1.2 ± 0.2 ×10⁻⁶ cm/s | slight improvement in inhibitory activity |
